Results as given in ChEMBL document CHEMBL1138243, “Design of mechanism-based inhibitors of transthyretin amyloidosis: studies with biphenyl ethers and new structural templates” (J Med Chem, 2007).
Calls of active or inactive are those of the source. The calls are words filed in the database; no cut-off is given here.

How the values were obtained:
[1] = biological target: T1, Transthyretin (Homo sapiens, UniProt P02766); experiment: Binding affinity to transthyretin at pH 4.4
How it was run: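 Kd at pH 4.4 measured by fluorescence titration of TTR. Data were fitted to the Adair equation for two binding sites, giving Kd1 and Kd2. Experiments were run in triplicate.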

[2] = biological target: T1, Transthyretin; experiment: Inhibition of transthyretin fibril formation at pH 4.4 at 50 uM; type: functional; design: scale not given: the % may be the effect or the level left
[3] = Cytotoxicity against TTR-induced […] cells assessed as viability at 50 uM after 72 hrs; type: functional; settings: Mus musculus, N2a, read-out: Activity
[4] = biological target: T1, Transthyretin; experiment: Inhibition of transthyretin amyloidosis assessed as fibril formation at 7.2 uM at pH 4.4 relative to control; type: functional; design: scale not given: the % may be the effect or the level left
How it was run: (§1)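 WT TTR tetramer (7.2 µM) in pH 7 phosphate/KCl/EDTA was preincubated 1 h at 25 °C with inhibitor (7.2 or 21.6 µM; 1:1 or 1:3) in 1% DMSO. It was then diluted with pH 4.4 acetate/KCl/EDTA buffer and held stagnant 72 h at 37 °C. Turbidity was read at 340 nm as % fibril formation versus untreated (100%). Mean of five experiments.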

[5] = biological target: T1, Transthyretin; experiment: Inhibition of transthyretin fibril formation assessed as turbidity at 21.6 uM at pH 4.4 after 3 hrs; type: functional
How it was run: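 Kinetics run with 7.2 µM TTR plus 21.6 µM inhibitor at pH 4.4, 37 °C. Turbidity at 340 nm was followed for 3 h. Initial fibrillization rate came from the linear slope of A340 versus time. Three experiments in triplicate.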

[6] = biological target: T1, Transthyretin; experiment: Inhibition of transthyretin amyloidosis assessed as fibril formation at 21.6 uM at pH 4.4 relative to control; type: functional; design: scale not given: the % may be the effect or the level left; how it was run: as §1
[7] = test system: Neuro2a; experiment: Cytotoxicity against […] cells at 50 uM; type: functional, cell-based; settings: Mus musculus
[8] = biological target: T1, Transthyretin; experiment: Stabilization of urea-induced transthyretin dissociation at 5.4 uM at pH 7.2 after […] relative to control
[9] = biological target: T1, Transthyretin; experiment: Inhibition of fibril elongation of preformed transthyretin at […] after 72 hrs by turbidity assay; type: functional
[10] = biological target: T1, Transthyretin; experiment: Inhibition of transthyretin amyloidosis assessed as fibril formation pH 4.4 at 100 uM; type: functional
How it was run: (§2)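 Library screen of acid-mediated TTR fibril formation at pH 4.4 with inhibitor at 100 µM. TTR was at 7.2 µM.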

[11] = biological target: T1, Transthyretin; experiment: Inhibition of transthyretin fibril formation at pH 4.4 at 100 uM; type: functional; how it was run: as §2
[12] = biological target: T1, Transthyretin; experiment: Stabilization of urea-induced transthyretin dissociation at 5.4 uM at pH 7.2 after 1 hr relative to control
[13] = biological target: T1, Transthyretin; experiment: Inhibition of transthyretin fibril formation at pH 4.4; type: functional

SMILES | Activity [2] | Activity [4] | inhibition [5] | Activity [6] | percent fibril formation relative to control [10] | inhibition [11] | also measured
COc1cc(CCl)ccc1Oc1ccccc1 | 0% | 25% | > 80% | 0% |  |  | Kd [1]: Active; viability at 50 µM [3]: 86%; Activity [7]: Not toxic; Activity [8]: < 5%; Activity [9]: Active
O=C(O)c1ccc(Oc2ccc([N+](=O)[O-])cc2[N+](=O)[O-])c(O)c1 | 75% |  |  |  |  |  | 
O=Cc1ccc(Oc2ccccc2)c(O)c1 | 112% |  |  |  |  |  | 
COc1cc(C=O)ccc1Oc1ccccc1 | 0% | 12% | > 80% | 0% |  |  | viability at 50 µM [3]: 86%; Activity [7]: Not toxic; Activity [8]: < 5%; Activity [9]: Active
COc1cc(CO)ccc1Oc1ccccc1 | 61.2% |  |  |  |  |  | 
O=Cc1ccc(Oc2ccc(Cl)cc2Cl)c(O)c1 | 0% | 0% | > 80% | 0% |  |  | viability at 50 µM [3]: 86%; Activity [7]: Not toxic; Activity [8]: < 5%; Activity [9]: Active
O=Cc1ccc(Oc2ccc([N+](=O)[O-])cc2[N+](=O)[O-])c(O)c1 | 40.5% |  |  |  |  |  | 
COc1cc(CO)ccc1Oc1ccc([N+](=O)[O-])cc1[N+](=O)[O-] | 28% |  |  |  |  |  | 
O=C(Nc1nnc[nH]1)c1c(Cl)ccc(Cl)c1Cl |  | 11% | > 80% | 3.6% | 11.5% | 88.5% | viability at 50 µM [3]: 86%; Activity [7]: Not toxic; Activity [8]: < 5%; Activity [9]: Active
COc1cc(C=O)ccc1Oc1ccc([N+](=O)[O-])cc1[N+](=O)[O-] | 66% |  |  |  |  |  | 
Oc1cc(Cl)ccc1Oc1ccc(Cl)cc1Cl | 41% | 75% | 62% | 66% |  |  | Activity [12]: 47%
Oc1ccccc1-c1nnc(S)o1 |  | 21% | > 80% | 0% | 13.8% | 86.2% | viability at 50 µM [3]: 86%; Activity [7]: Not toxic; Activity [8]: < 5%; Activity [9]: Active
O=C(O)c1ccc(Oc2ccc(Cl)cc2Cl)c(O)c1 | 0% | 29% | > 80% | 13.3% |  |  | viability at 50 µM [3]: 86%; Activity [12]: 21%; Activity [7]: Not toxic; Activity [9]: Active
COc1cc(CCl)ccc1Oc1ccc(Cl)cc1Cl | 0% | 26% | > 80% | 0% |  |  | viability at 50 µM [3]: 86%; Activity [7]: Not toxic; Activity [8]: < 5%; Activity [9]: Active
OCc1ccc(Oc2ccc(Cl)cc2Cl)c(O)c1 | 11.5% | 12% | > 80% | 2.6% |  |  | viability at 50 µM [3]: 86%; Activity [7]: Not toxic; Activity [8]: < 5%; Activity [9]: Active
COc1cc(C(=O)O)ccc1Oc1ccccc1 | 40% |  |  |  |  |  | IC50 [13]: 41 µM
Oc1cc(CCl)ccc1Oc1ccc(Cl)cc1Cl | 0% | 5% | > 80% | 0% |  |  | viability at 50 µM [3]: 86%; Activity [7]: Not toxic; Activity [8]: < 5%
COc1cc(CO)ccc1Oc1ccc([N+](=O)[O-])cc1 | 89.5% |  |  |  |  |  | 
N[C@H](Cc1cc(I)c(Oc2cc(I)c(O)c(I)c2)c(I)c1)C(=O)O |  | 48% | 75% | 7% |  |  | Activity [12]: 27%

SMILES | Activity [2] | Activity [4] | inhibition [5] | Activity [6] | percent fibril formation relative to control [10] | inhibition [11] | also measured
COc1cc(COC(C)=O)ccc1Oc1ccc([N+](=O)[O-])cc1[N+](=O)[O-] | 69% |  |  |  |  |  | 
O=C(O)c1ccc(Oc2ccccc2)c(O)c1 | 5% | 32% | > 80% | 5% |  |  | Kd ([1]; read-out: Kd): 0.027 µM; IC50 [13]: 3.18 µM; viability at 50 µM [3]: 86%; Activity [7]: Not toxic; Activity [8]: < 5%; Activity [9]: Active
COc1ccc(NC(=S)N(CCCN2CCOCC2)Cc2cccs2)cc1 |  |  |  |  | 102% | 0% | 
Cn1ncc(/N=C/c2ccccc2O)c1C(=O)N1CCOCC1 |  |  |  |  | 50% | 50% | 
COc1cc(C(=O)O)ccc1Oc1ccc(Cl)cc1Cl | 0% | 10% | > 80% | 0% |  |  | viability at 50 µM [3]: 86%; Activity [7]: Not toxic; Activity [8]: < 5%; Activity [9]: Active
Cc1ccsc1/C=c1\sc2nc(-c3cccs3)nn2c1=O |  |  |  |  | 77.8% | 22.3% | 
O=C(O)C1CSC(c2ccc(Cl)cc2Cl)N1 (stereo unspecified) |  |  |  |  | 22.3% | 77.7% | 
Nc1nc(Cl)cc(Oc2ccccc2F)n1 |  |  |  |  | 52.4% | 47.6% | 
Cc1ccn2c(Nc3ccccc3C)c(-c3ccc(O)cc3)nc2c1 |  |  |  |  | 130% | 0% | 
COc1ccc(NC(=S)N(CCCN2CCOCC2)Cc2cccnc2)cc1 |  |  |  |  | 98.6% | 1.4% | 
COc1cc(CCl)ccc1Oc1ccc([N+](=O)[O-])cc1[N+](=O)[O-] | 79% |  |  |  |  |  | 
O=c1c2ccccc2nc2sc(Nc3ccc(F)cc3F)nn12 |  |  |  |  | -2.03% | 102% | 
O=C(O)C1CSC(c2ccc(Cl)c(Cl)c2)N1 (stereo unspecified) |  |  |  |  | 102% | 0% | 
O=C1OC(c2ccc(Cl)cc2Cl)=N/C1=C\c1cccs1 |  |  |  |  | 136% | 0% | 
Fc1ccccc1NC(=S)N(CCCN1CCOCC1)Cc1cccnc1 |  |  |  |  | 99.3% | 0.7% | 
Cc1nc2c(ccc3ccccc32)c(O)c1CN(C)Cc1ccccc1 |  |  |  |  | 105% | 0% | 
O=C(Nc1c2c(nn1-c1cccc(Cl)c1)C[S+]([O-])C2)c1ccccc1F (stereo unspecified) |  |  |  |  | 89.5% | 10.4% | 
O=C1CSC(c2ccc(Cl)cc2Cl)N1c1ccc(Cl)cc1 (stereo unspecified) |  |  |  |  | 20.3% | 79.7% | 
COc1cc(C(=O)O)ccc1Oc1ccc([N+](=O)[O-])cc1[N+](=O)[O-] | 48% |  |  |  |  |  | 
